Results reported in ChEMBL document CHEMBL4014311, “Discovery of a Hepatitis C Virus NS5B Replicase Palm Site Allosteric Inhibitor (BMS-929075) Advanced to Phase 1 Clinical Studies” (J Med Chem, 2017).

Key:
[1] = Cytotoxicity against human HuH7 cells after 3 days by CellTiter-Blue assay; assay type: cell-based, Huh-7
[2] = Inhibition of HCV genotype 1b NS5B replicase C316N mutant infected in human HuH7 cells assessed as reduction of viral replication after 3 days by luciferase reporter assay; assay type: cell-based, Hepatitis C virus subtype 1b; settings: Hepatitis C virus, Huh-7, 72 h
Hepatitis C virus [3] = experiment: Antiviral activity against HCV genotype 1b infected in human HuH7 cells after 3 days by luciferase reporter assay; assay type: functional, cell-based, Hepacivirus hominis; settings: Hepatitis C virus, genotype 1b, Huh-7, 72 h; read-out: EC50
Hepatitis C virus [4] = experiment: Antiviral activity against HCV genotype 1a infected in human HuH7 cells after 3 days by luciferase reporter assay; assay type: functional, cell-based, Hepacivirus hominis, subtype 1a; settings: Hepatitis C virus, subtype 1a, Huh-7, 72 h; read-out: EC50
[5] = Half life in human liver microsomes; assay type: ADME, microsome
[6] = Half life in rat liver microsomes; assay type: ADME, microsome
[7] = Membrane permeability at pH 7.4 by PAMPA; assay type: physicochemical; settings: read-out: permeability
[8] = Drug uptake in Sprague-Dawley rat liver at 6 mg/kg, po via gavage after 6 hrs by LC-MS/MS analysis; assay type: ADME, organism-based; settings: read-out: Drug uptake
Method in brief: (§1)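 Fasted rats were dosed orally in 90:10 PEG-400/ethanol; 6 h livers came from satellite animals. In the screening variant, n = 2 and plasma was taken to 6 h with livers at the terminal point. Livers were rinsed, blotted, weighed and homogenized in 2 volumes of 80% acetonitrile in HBSS per gram, then centrifuged. Supernatant and plasma were analysed by LC/MS/MS.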

Cytochrome P450 2C8 = target: T1, Cytochrome P450 2C8 (Homo sapiens, UniProt P10632); experiment: Inhibition of microsomal CYP2C8 (unknown origin); assay type: ADME
T1 sequence (P10632 whole entry): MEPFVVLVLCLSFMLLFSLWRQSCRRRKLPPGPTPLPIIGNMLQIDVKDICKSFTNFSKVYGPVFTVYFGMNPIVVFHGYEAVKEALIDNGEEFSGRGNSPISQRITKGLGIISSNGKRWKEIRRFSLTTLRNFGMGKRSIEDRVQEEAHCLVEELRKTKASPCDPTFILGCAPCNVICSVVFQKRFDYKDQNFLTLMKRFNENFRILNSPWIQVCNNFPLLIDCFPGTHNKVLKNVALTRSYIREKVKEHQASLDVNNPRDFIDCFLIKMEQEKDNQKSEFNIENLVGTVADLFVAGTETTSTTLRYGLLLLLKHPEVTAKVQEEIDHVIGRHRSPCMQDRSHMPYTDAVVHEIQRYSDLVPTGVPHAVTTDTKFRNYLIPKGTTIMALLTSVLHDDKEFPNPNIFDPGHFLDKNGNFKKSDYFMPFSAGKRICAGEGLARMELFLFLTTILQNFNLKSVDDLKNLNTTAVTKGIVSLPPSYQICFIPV

Cytochrome P450 3A4 = Cytochrome P450 3A4 (Homo sapiens, UniProt P08684); experiment: Inhibition of microsomal CYP3A4 (unknown origin); assay type: ADME
[9] = Half life in dog liver microsomes; assay type: ADME, Canis lupus familiaris, microsome
[10] = Half life in monkey liver microsomes; assay type: ADME, Macaca mulatta, microsome; settings: rhesus monkey
[11] = target: Voltage-gated inwardly rectifying potassium channel KCNH2 (Homo sapiens, UniProt Q12809); experiment: Inhibition of human ERG by thallium flux assay
[12] = target: T2, Nuclear receptor subfamily 1 group I member 2 (Homo sapiens, UniProt O75469); experiment: Transactivation of PXR (unknown origin); assay type: ADME
T2 sequence (O75469 whole entry): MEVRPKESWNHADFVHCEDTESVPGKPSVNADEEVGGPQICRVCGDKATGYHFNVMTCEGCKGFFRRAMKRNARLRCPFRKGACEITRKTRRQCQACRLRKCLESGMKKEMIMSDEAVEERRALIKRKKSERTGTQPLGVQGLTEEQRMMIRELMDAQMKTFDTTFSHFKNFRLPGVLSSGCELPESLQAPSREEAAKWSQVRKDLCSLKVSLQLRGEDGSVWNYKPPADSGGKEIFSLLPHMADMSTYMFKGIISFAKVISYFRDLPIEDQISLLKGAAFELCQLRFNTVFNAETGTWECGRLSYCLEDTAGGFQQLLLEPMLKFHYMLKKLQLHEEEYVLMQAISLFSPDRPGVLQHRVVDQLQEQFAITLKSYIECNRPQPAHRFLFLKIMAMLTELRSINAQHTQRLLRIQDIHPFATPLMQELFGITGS

[13] = Lipophilicity, log D of the compound at pH 6.5 by shake flask method; assay type: physicochemical; settings: buffer
hERG = hERG (Homo sapiens, UniProt Q12809); experiment: Inhibition of human ERG at 10 uM by patch clamp assay
Rattus norvegicus [14] = experiment: Half life in Sprague-Dawley rat at 2 mg/kg,iv by LC/MS/MS analysis; assay type: ADME, organism-based; settings: in vivo
Method in brief: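 A 10 min constant-rate jugular vein infusion was given in 90:10 PEG-400/ethanol (v/v), n = 3 rats. Plasma was sampled predose and at 10, 15, 30, 45, 60 min and 2, 4, 6, 8, 24 h, then assayed by LC/MS/MS. Clearance and apparent terminal t1/2 were estimated by noncompartmental analysis.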

Rattus norvegicus [15] = experiment: Volume of distribution at steady state in Sprague-Dawley rat at 2 mg/kg, iv by LC/MS/MS analysis; assay type: ADME, organism-based; settings: in vivo
Method in brief: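 Rats received a 2 mg/kg IV dose in 90:10 PEG-400/ethanol as a 10 min constant-rate jugular infusion. Blood collected predose and at 10, 15, 30, 45, 60 min and 2, 4, 6, 8, 24 h; n = 3. Plasma analyzed by LC/MS/MS. Vss derived by noncompartmental analysis of IV data.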

[16] = Cmax in Sprague-Dawley rat at 6 mg/kg, po administered via gavage by LC/MS/MS analysis; assay type: ADME, organism-based; design: dose 6 mg/kg, route oral; settings: in vivo
Method in brief: (§2)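 Rats were fasted overnight with free access to water, then dosed by gastric gavage with an […] solution in 90:10 PEG-400/ethanol (v/v), n = 3 per group. EDTA plasma was sampled predose and at 15, 30, 45, 60 min and 2, 4, 6, 8, 24 h, then assayed by LC/MS/MS. Parameters come from noncompartmental analysis: Cmax observed directly, AUC by linear/log trapezoidal summation, F as dose-normalized PO/IV AUC ratio.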

[17] = Tmax in Sprague-Dawley rat at 6 mg/kg, po administered via gavage by LC/MS/MS analysis; assay type: ADME, organism-based; settings: in vivo
Method in brief: (§3)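 Rats fasted overnight, then dosed by gavage at 6 mg/kg in 90:10 PEG-400/ethanol (v/v). Plasma sampled serially from cannula into EDTA tubes predose and at 15, 30, 45, 60 min and 2, 4, 6, 8, 24 h; n = 3. Livers removed at 6 h (satellite animals) and 24 h, homogenized in 80% acetonitrile/HBSS, assayed by LC/MS/MS. Tmax taken directly from observed data.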

[18] = AUC in Sprague-Dawley rat at 6 mg/kg, po administered via gavage by LC/MS/MS analysis; assay type: ADME, organism-based; settings: in vivo; method in brief: as §2
[19] = Drug uptake in Sprague-Dawley rat liver at 6 mg/kg, po administered via gavage after 24 hrs by LC/MS/MS analysis; assay type: ADME, organism-based; settings: read-out: Drug uptake; method in brief: as §1
[20] = Ratio of drug uptake in Sprague-Dawley rat liver to plasma at 6 mg/kg, po administered via gavage after 24 hrs by LC/MS/MS analysis; assay type: ADME, organism-based; method in brief: as §3
[21] = Oral bioavailability in Sprague-Dawley rat at 6 mg/kg by LC/MS/MS analysis; assay type: ADME, organism-based; settings: in vivo; method in brief: as §2
Hepatitis C virus [22] = experiment: Ratio of EC50 for HCV genotype 1b infected in human HuH7 cells in presence of 40% human serum to EC50 for HCV genotype-1b infected in human HuH7 cells; assay type: functional, Hepacivirus hominis
Hepatitis C virus [23] = experiment: Ratio of EC50 for HCV genotype 1a infected in human HuH7 cells in presence of 40% human serum to EC50 for HCV genotype 1a infected in human HuH7 cells; assay type: functional, Hepacivirus hominis, subtype 1a
[24] = Inhibition of HCV genotype 1b NS5B replicase expressed in Escherichia coli BL21(DE3) using polyA/biotinylated oligo(dT12) as template/primer in presence of [3H]UTP after 60 mins by SPA assay; design: species or system Hepatitis C virus subtype 1b
[25] = Ratio of IC50 for HCV genotype 1b […] replicase to EC50 for HCV genotype 1b infected in human HuH7 cells; design: species or system Hepatitis C virus subtype 1b
[26] = Metabolic stability in human liver microsomes assessed as parent compound remaining after 10 mins; assay type: ADME, microsome; settings: read-out: Stability
[27] = Metabolic stability in rat liver microsomes assessed as parent compound remaining after 10 mins; assay type: ADME, microsome; settings: read-out: Stability
[28] = Drug uptake in Sprague-Dawley rat plasma at 6 mg/kg, po via gavage after 6 hrs by LC-MS/MS analysis; assay type: ADME, organism-based; method in brief: as §1
[29] = Clearance in Sprague-Dawley rat at 6 mg/kg, po via gavage by LC-MS/MS analysis; assay type: ADME, organism-based; settings: in vivo

Cytochrome P450 3A4, sequence (P08684 whole entry): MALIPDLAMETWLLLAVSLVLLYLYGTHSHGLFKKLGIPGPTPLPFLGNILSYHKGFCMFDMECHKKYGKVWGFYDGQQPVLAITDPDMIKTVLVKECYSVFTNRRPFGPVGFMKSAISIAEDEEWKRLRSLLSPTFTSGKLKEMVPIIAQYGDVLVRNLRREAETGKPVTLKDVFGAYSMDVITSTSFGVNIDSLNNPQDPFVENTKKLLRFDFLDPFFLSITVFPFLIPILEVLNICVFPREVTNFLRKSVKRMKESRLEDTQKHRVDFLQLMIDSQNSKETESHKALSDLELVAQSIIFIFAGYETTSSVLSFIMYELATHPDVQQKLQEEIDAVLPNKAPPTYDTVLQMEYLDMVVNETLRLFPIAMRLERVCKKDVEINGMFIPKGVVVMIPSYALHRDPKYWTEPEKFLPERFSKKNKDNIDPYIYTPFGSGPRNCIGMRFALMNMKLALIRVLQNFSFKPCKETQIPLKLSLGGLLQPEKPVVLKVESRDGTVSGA
Voltage-gated inwardly rectifying potassium channel KCNH2, sequence (Q12809 whole entry): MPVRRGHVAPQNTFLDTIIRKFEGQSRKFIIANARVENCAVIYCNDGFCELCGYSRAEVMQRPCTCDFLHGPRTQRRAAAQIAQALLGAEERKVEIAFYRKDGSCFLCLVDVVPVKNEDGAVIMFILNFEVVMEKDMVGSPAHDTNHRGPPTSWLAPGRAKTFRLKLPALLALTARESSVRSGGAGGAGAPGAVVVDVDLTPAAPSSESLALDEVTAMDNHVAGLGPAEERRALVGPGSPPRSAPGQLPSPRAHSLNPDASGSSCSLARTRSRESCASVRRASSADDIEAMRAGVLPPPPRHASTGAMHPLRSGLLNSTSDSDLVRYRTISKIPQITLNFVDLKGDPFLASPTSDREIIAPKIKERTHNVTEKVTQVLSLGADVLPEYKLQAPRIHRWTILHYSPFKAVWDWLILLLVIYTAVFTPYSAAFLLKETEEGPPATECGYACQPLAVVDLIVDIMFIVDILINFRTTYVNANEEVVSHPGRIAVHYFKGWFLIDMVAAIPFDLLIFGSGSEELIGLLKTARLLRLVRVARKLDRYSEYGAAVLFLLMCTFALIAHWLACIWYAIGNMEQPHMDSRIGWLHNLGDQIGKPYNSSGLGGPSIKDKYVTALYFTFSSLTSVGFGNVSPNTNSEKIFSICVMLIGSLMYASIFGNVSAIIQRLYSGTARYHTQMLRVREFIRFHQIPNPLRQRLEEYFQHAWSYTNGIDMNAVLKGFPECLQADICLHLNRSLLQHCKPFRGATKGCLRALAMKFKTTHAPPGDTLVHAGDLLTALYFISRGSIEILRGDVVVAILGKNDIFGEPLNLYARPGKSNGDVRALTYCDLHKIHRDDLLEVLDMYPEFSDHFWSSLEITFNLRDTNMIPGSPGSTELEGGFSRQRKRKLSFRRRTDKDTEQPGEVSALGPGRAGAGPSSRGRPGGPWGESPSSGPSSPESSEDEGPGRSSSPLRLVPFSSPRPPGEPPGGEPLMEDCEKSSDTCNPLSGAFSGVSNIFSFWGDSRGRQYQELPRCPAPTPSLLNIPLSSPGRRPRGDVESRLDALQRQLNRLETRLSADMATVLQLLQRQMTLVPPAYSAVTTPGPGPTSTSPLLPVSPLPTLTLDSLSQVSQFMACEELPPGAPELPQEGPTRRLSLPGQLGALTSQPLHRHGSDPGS
hERG, sequence (Q12809 whole entry): as above

Compound `CNC(=O)c1c(-c2ccc(F)cc2)oc2ccc(-c3cc(C(=O)NC4(c5ncccn5)CC4)ccc3C)cc12` has a CC50 at 72 h [1] of 20000 nM, an EC50 [2] of 51 nM and an EC50 (Hepatitis C virus [3]) of 1 nM. The EC50 (Hepatitis C virus [4]) was 2.3 nM, the half-life [5] was over 2 h and the half-life [6] was 1.43 h. It also gave a Papp [7] of 76.9 ×10⁻⁶ cm/s, a concentration at 6 h [8] of 8.7 µM and an IC50 (Cytochrome P450 2C8) of 3900 nM. For the same compound, the IC50 (Cytochrome P450 3A4) was 11400 nM, the half-life [9] was 0.767 h and the half-life [10] was 0.85 h. The IC50 [11] was 4800 nM, the EC50 [12] was over 50000 nM and the logD [13] was 4.76. For the same compound, the inhibition at 10 µM (hERG) was 96%, the t1/2 (Rattus norvegicus [14]) was 5.3 h and the Vdss (Rattus norvegicus [15]) was 6.1 L/kg. The Cmax [16] was 6.7 µM, the Tmax [17] was 4.7 h and the AUC [18] was 48.7 µM·h. For the same compound, the concentration at 24 h [19] was 0.614 µM, the Kp at 24 h [20] was 2.4 and the bioavailability [21] was over 100%. For the same compound, the “Ratio EC50” value (Hepatitis C virus [22]) was 4 and the “Ratio EC50” value (Hepatitis C virus [23]) was 4.
With `CNC(=O)c1cccc(-c2ccc3oc(-c4ccc(F)cc4)c(C(=O)NC)c3c2)c1` the IC50 [24] was 2200 nM, the EC50 (Hepatitis C virus [3]) was 590 nM and the “Ratio IC50/EC50” value [25] was 2.
With `CNC(=O)c1c(-c2ccc(F)cc2)oc2ccc(-c3cc(C(=O)NC4(c5ccccn5)CC4)ccc3C)cc12` the EC50 [2] was 55 nM, the EC50 (Hepatitis C virus [3]) was 1.9 nM and the EC50 (Hepatitis C virus [4]) was 2.8 nM. The remaining at 10 min [26] was 89%, the remaining at 10 min [27] was 82% and the half-life [5] was 1.8 h. For the same compound, the half-life [6] was 1.02 h, the Papp [7] was 99.9 ×10⁻⁶ cm/s and the concentration at 6 h [28] was 1.64 µM. For the same compound, the concentration at 6 h [8] was 15.7 µM, the CL/F [29] was 14 mL/min/kg and the IC50 (Cytochrome P450 2C8) was 1000 nM. The IC50 (Cytochrome P450 3A4) was 4100 nM, the half-life [9] was 0.233 h and the half-life [10] was 0.333 h. For the same compound, the EC50 [12] was 1600 nM and the logD [13] was 5.42.
